GSK3A inh = blockers of GSK3A enzyme activity – biochemical, luminescence, cell-free homogeneous, HTS, primary screen; hit rate 0.1% among 320,000; GSK-3 alpha kinase, ADP-Glo luminescence, 60 min; inhibition, % at 10 µM; Glycogen synthase kinase-3 alpha (Homo sapiens), P49840;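 active means more than half of replicates show inhibition above 20%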;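 further: GST-tagged GSK-3 alpha with peptide substrate and 25 µM ATP; 0% = DMSO neutral wells and 100% = GW8510 positive control wells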
MEKK2 WT-MEK5 = modulators of MEK5 binding to wildtype MEKK2, primary screen, biochemical, multiplex bead flow cytometry, Alexa488-MEK5. Mitogen-activated protein kinase kinase kinase 2 (Homo sapiens), Q9Y2U5. Alexa488-MEK5 binding to MEKK2 WT; actives lie on both sides. binding response (% of control), % at 10 µM. hit rate 1.1% among 290,000. AID 1531, 2009; in the data active means binding response below about 67% or above about 130%
STK33 kinase inh = inhibitors of purified STK33 kinase, primary screen, biochemical, ADP-Glo luminescence, homogeneous, cell-free; inhibition, % at 10 µM; AID 2661, 2010; hit rate 0.073% among 320,000; Serine/threonine-protein kinase 33 (Homo sapiens), Q9BYT3; MBP phosphorylation;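 active means inhibition at or above 25%, using the most active replicate where run in duplicate; inactive means inhibition below 25%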
MEKK2 mut-MEK5 = MEK5 binding signal on mutant MEKK2 PB1, primary screen, biochemical, multiplex bead flow cytometry, Alexa488-MEK5 | percent response, % at 10 µM | AID 1530, 2009 | Alexa488-MEK5 binding to MEKK2 mutant | hit rate 0.35% among 290,000; in the data active means percent response above about 24%, passing the limit was not always enough
MEKK3 PB1 HTS = modulators of MEKK3-MEK5 PB1 binding, primary screen, biochemical, wildtype MEKK3, multiplex bead flow cytometry, Alexa488-MEK5; Mitogen-activated protein kinase kinase kinase 3 (Homo sapiens), Q99759; hit rate 1.4% among 290,000; binding response (% of control), % at 10 µM; AID 1529, 2009; bead-based flow cytometry, Alexa488-MEK5 binding to MEKK3; actives lie on both sides; 0 = blocked by unlabeled MEK5, 100 = vehicle;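 active means binding response more than 3 SD above or below the average of its plate-row segment, actives on both sides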;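 further: Alexa488 bead fluorescence after subtracting the streptavidin-only scavenger bead signal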
Target sequence (Q99759 whole entry, looked up): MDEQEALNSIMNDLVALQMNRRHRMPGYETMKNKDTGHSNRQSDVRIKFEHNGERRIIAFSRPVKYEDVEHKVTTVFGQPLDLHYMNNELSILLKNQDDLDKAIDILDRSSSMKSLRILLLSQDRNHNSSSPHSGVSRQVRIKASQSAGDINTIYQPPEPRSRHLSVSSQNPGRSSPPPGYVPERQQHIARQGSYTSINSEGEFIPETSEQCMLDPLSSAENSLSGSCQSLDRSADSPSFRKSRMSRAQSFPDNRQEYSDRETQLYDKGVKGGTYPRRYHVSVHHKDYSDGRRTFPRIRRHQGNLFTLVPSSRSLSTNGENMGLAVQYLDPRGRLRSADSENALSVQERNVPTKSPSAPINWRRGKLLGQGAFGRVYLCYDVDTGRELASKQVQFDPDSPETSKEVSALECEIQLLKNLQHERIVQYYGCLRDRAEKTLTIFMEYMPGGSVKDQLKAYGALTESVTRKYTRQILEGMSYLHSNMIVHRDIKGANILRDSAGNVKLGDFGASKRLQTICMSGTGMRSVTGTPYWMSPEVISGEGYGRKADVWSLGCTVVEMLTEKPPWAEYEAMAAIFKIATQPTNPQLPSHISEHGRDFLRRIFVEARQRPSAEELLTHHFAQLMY
GSK3B inh = human GSK3beta kinase inhibitors, primary screen, biochemical, cell-free homogeneous, HTS; activity score (negative = inhibition), % at 10 µM; Glycogen synthase kinase-3 beta (Homo sapiens), P49841; hit rate 0.038% among 300,000; GST-GSK3beta kinase, ADP-Glo luminescence, 60 min; stronger effect = lower value;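 active means more than half of replicate wells score below -50%, meaning over 50% inhibition versus plate controls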;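 further: 0% = median DMSO wells and -100% = median GW8510 positive control wells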
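Assay system: GST-tagged human GSK3beta kinase, cell-free; Input: 1.6 ng GSK3beta; Medium: Tris/MgCl2 kinase buffer; Timing: 60 min enzyme reaction, room temperature; Signal: ADP-Glo luminescence quantifying ADP generated by kinase; Evaluation: score relative to plate controls; Benchmarks: DMSO neutral wells and GW8510 at 20 µM as positive.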
MEKK2wt confirm = modulators of MEK5 binding to wildtype MEKK2, confirmation, biochemical, single concentration, multiplex bead flow cytometry. shares compounds with MEKK3 PB1 HTS. Alexa488-MEK5 binding to MEKK2 WT; actives lie on both sides. binding response (% of control), % at 10 µM. hit rate 2.4% among 5,900. AID 1892, 2009; in the data active means binding response below about 16% or above about 210%; inactive means in between
MEKK2mut confirm = mutant MEKK2 PB1-MEK5 binding signal retest – biochemical, single concentration, multiplex bead flow cytometry, confirmation; shares compounds with MEKK3 PB1 HTS; Alexa488-MEK5 binding to MEKK2 mutant; percent response, % at 10 µM; hit rate 2% among 5,900; AID 1893, 2009; in the data active means percent response mostly above about 71%, no sharp cut-off; inactive means mostly below about 38%;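 further: higher means compound restores mutant binding toward wildtype level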
MEKK3 confirm = MEKK3 wild-type PB1 binding to MEK5, inhibitors, confirmation, biochemical, bead multiplex flow cytometry, single concentration, wildtype | shares compounds with MEKK3 PB1 HTS | Alexa488-MEK5 binding to MEKK3; stronger effect = lower value | binding response (% of control), % at 10 µM | hit rate 1.8% among 5,900 | AID 1894, 2009;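 active means binding response below 72% of control, or above a set upper limit, though filed actives all read lower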;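 further: 100% = DMSO only wells and 0% = binding blocked by excess unlabeled MEK5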
The depositor's hits bear a star; / = no result given; [ ] = dose if it differs, or a comment. Hits are enriched below; roughly 2.1% of the tested compounds scored in any of these assays.

SMILES | GSK3A inh | MEKK2 WT-MEK5 | STK33 kinase inh | MEKK2 mut-MEK5 | MEKK3 PB1 HTS | GSK3B inh | MEKK2wt confirm | MEKK2mut confirm | MEKK3 confirm
Cc1cccc(C(=O)NNC(=O)c2ccco2)c1O | 1 | 104 | -2 | 7 | 104 | 2 | / | / | /
COc1ccc(C)c(-n2c(N)cc(=O)n(Cc3ccccc3)c2=O)c1 | -2 | 101 | -1 | 1 | 100 | -4 | / | / | /
COc1ccc(OC)c(S(=O)(=O)N2CCC(C(=O)N3CCCCCC3)CC2)c1 | 0 | 93 | 0 | -6 | 101 | 2 | / | / | /
CN(C)c1ccc(/C=C/C(=O)c2cccc(Br)c2)cc1 | 2 | 63*[inhibitor] | -2 | -1 | 93 | -2 | 67 | -21 | 92
CC(C)c1ccc2c(c1)CCC1C(C)(CN)CCCC21C (stereo not given) | -4 | 155* | -1 | 25* | 36*[inhibitor] | -2 | / | / | /
CC(=O)COc1coc(CN2CCN(c3ccc(F)cc3)CC2)cc1=O | -10 | 100 | -1 | -5 | 99 | 2 | / | / | /
Cc1ccc2nc(N(CCCN(C)C)C(=O)CCc3ccccc3)sc2c1 | 3 | 137 | 2 | 5 | 139* | -2 | 139 | 12 | 102
CCC1=Nc2cc(C(=O)NCCCN3CCN(C)CC3)ccc2Sc2ccccc21 | 1 | 123 | -1 | 17 | 108 | -1 | / | / | /
Cc1ccsc1/C=C(/C#N)C(=O)NCc1ccccc1 | / | 112 | / | 58* | 108 | -2 | 99 | -3 | 101
Cc1cccc(OCC(=O)NCC(=O)N/N=C/c2cc(Br)cc(Br)c2O)c1 | 0 | 98 | 0 | -5 | 100 | 1 | / | / | /
CSc1ccc(-c2sc(Nc3ccccc3)n[n+]2-c2ccccc2)cc1 | 2 | 148* | 0 | 10 | 106 | -2 | 121 | 31 | 102
COC(=O)c1ccc(OC(=O)c2cccnc2)cc1 | -2 | 106 | -1 | 0 | 128* | -1 | 97 | -7 | 95
CC(C)(C)NC(=O)c1cc(C(C)(C)C)c(O)c(C(C)(C)C)c1 | 1 | 94 | -1 | 0 | 97 | -1 | / | / | /
Cc1cccc(C)c1NC(=O)CS(=O)CC(=O)NC1CCCc2ccccc21 (stereo not given) | -2 | 128 | -1 | 6 | 132* | / | 99 | -3 | 100
COc1ccc(C(CCNCc2ccccc2)c2ccc(F)cc2)cc1 (stereo not given) | -1 | 103 | 0 | 5 | 94 | -3 | / | / | /
CCOC(=O)C1=C(CC)OC(N)=C(C#N)C1c1cccs1 (stereo not given) | 1 | 76 | 0 | -14 | 74*[inhibitor] | 3 | 102 | 0 | 108
CC(=O)OCC[C@H](NS(=O)(=O)OCC(Cl)(Cl)Cl)c1ccccc1 | -2 | 106 | -3 | 2 | 109 | 0 | / | / | /
NS(=O)(=O)c1cc(C(=O)O)cc(N2CCCC2)c1Oc1ccccc1 | -5 | / | -1 | / | / | / | / | / | /
C=CCNC(=O)CN1C(=O)c2cccc3cccc1c23 | 0 | 102 | -1 | -1 | 101 | / | / | / | /
CCc1nnc(NC(=O)C2CC(=O)N(Cc3ccco3)C2)s1 (stereo not given) | 9 | 116 | -1 | 6 | 122* | 0 | 101 | -3 | 100
COc1ccc(C2CC(c3cccs3)=NN2C(=O)CCC(=O)O)cc1 (stereo not given) | -3 | 96 | -1 | 1 | 92 | 3 | / | / | /
CC(=O)N(C)c1ccc(OCC(O)Cn2c(C)nc3ccccc32)cc1 (stereo not given) | -2 | 115 | 0 | 1 | 135* | 0 | 98 | -2 | 101
Cc1ccc(SC[C@H](CC(C)C)N2CCN(CCc3ccccc3)CCC2=O)cc1 | / | 103 | / | 8 | 108 | 0 | / | / | /
O=C(OCc1ccccc1)/C(=C/c1ccc(Cl)cc1)NC(=O)c1ccccc1Cl | 2 | 111 | 0 | 24* | 109 | -3 | 102 | -5 | 103
CSc1nc(NCCCO)c2c3c(sc2n1)CN(C)CC3 | 49 | 96 | 8 | -4 | 98 | -41 | / | / | /
SMILES | GSK3A inh | MEKK2 WT-MEK5 | STK33 kinase inh | MEKK2 mut-MEK5 | MEKK3 PB1 HTS | GSK3B inh | MEKK2wt confirm | MEKK2mut confirm | MEKK3 confirm
Cc1ccc(OCCN2CCN(CC(O)Cn3c4ccccc4c4ccccc43)CC2)cc1 (stereo not given) | 2 | 239* | 0 | 59* | 106 | -2 | 142 | 26 | 106
O=c1oc2ccccc2c(Nc2ccc3ncccc3c2)c1[N+](=O)[O-] | 0 | 109 | 2 | 1 | 147* | -12 | 97 | -3 | 99
CCOc1ccccc1/C=N/NC(=O)c1nnn(-c2nonc2N)c1CN1CCCC1 | 109* | 100 | 1 | 1 | 101 | -86* | / | / | /
Cc1ccc(SC[C@H](CC(C)C)N2CCN(C)CCC2=O)cc1 | / | 101 | / | 4 | 109 | 1 | / | / | /
CN(Cc1ccccc1)S(=O)(=O)c1ccc2c(c1)n(C)c(=O)c(=O)n2C | -4 | 120 | 0 | 32 | 130* | 0 | 97 | 0 | 97
C=CCSC1=C(C#N)C(c2ccccc2OCC)CC(=O)N1 (stereo not given) | -1 | -8.0*[inhibitor] | 1 | -22 | 0.0*[inhibitor] | 0 | 111 | 7 | 105
C[C@H](CO)N1C[C@H](C)[C@@H](CN(C)Cc2ccncc2)Oc2c(NS(=O)(=O)c3ccccc3)cccc2C1=O | 1 | / | 0 | / | / | / | / | / | /
O=C(Nc1nnc(-c2ccc3c(c2)CCCC3)o1)c1c(F)cccc1F | -4 | 86 | -1 | -3 | 68*[inhibitor] | -6 | 102 | 3 | 108

Assay outcomes as filed in PubChem.
